Results: ChEMBL document CHEMBL4699407, “Isoquinoline thiosemicarbazone displays potent anticancer activity with in vivo efficacy against aggressive leukemias” (RSC Med Chem, 2020)
Activity calls are given as the source filed them. The rule behind the calls is not given here.

Experiments:
L3.6pl = test: Cytotoxicity against human L3.6pl cells assessed as reduction in cell viability in presence of Cu2+ incubated for 72 hrs by cell titer-glo luminescent cell viability assay; type: functional, cell-based
Outline: (§1)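 Cells were grown in DMEM or RPMI with 10% FBS, without antibiotics, at 37 °C, 20% O2, 5% CO2. Adherent lines were seeded at 500 cells/well. Serially diluted compound was given with 20 μM Cu(II) (CuCl2) for 72 h; leukemia models received pre-formed 1:1 copper complex. ATP was read by CellTiter-Glo luminescence. IC50 is relative to DMSO-treated cells.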

MIA PaCa-2 [1] = test: Induction of DNA damage in human MIA PaCa-2 cells assessed as decrease in CTP level at 25 nM in presence of Cu2+ incubated for 48 hrs by LC-MS/MS analysis; type: functional, cell-based
Outline: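 MIAPACA2 cells were given 25 nM compound plus 20 μM Cu(II) for 48 h in glucose-free DMEM with 10% dialyzed FBS and 11 mM [U-13C6]glucose. Nucleotide pools were quantified by LC-MS/MS with multiple reaction monitoring. Mean ± SD, n = 3, two-way ANOVA with Bonferroni correction.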

MIA PaCa-2 [2] = test: Cytotoxicity against human MIA PaCa2 cells assessed as reduction in cell viability at 25 nM in presence of Fe2+ incubated for 72 hrs by cell titer-glo luminescent cell viability assay; type: functional, cell-based
Outline: (§2)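 MIAPACA2 cells were exposed to compound for 72 h with 20 μM Fe(II) or Zn(II) supplement. Proliferation was read by CellTiter-Glo ATP luminescence.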

MIA PaCa-2 [3] = test: Induction of apoptosis in human MIA PaCa-2 cells assessed as increase in caspase 3 cleavage at 10 nM in presence of Cu2+ incubated for 48 hrs by immunoblot assay; type: functional, cell-based
Outline: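 Treated with 10 nM compound plus 20 μM Cu(II). Lysed in RIPA buffer with protease and phosphatase inhibitors, then sonicated and centrifuged at 20 000g, 4 °C. Protein measured by micro BCA, and equal amounts run on bis-tris gels. Primary antibodies in 5% BSA/TBST; HRP-linked anti-rabbit or anti-mouse secondaries at 1:2500. Chemiluminescent detection on film; representative blot.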

143B = test: Cytotoxicity against human 143-BTK Rho0 cells assessed as reduction in cell viability at 25 to 100 nM incubated for 48 hrs by trypan blue assay; type: functional, cell-based; conditions: dose nM 25-100, time 48.0 hrs
Outline: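 143 BTK parental (WT) and ρ0 cells were exposed to the indicated compound concentrations plus 20 μM Cu(II) for 48 h. Viable cells were counted by trypan blue staining on a Vi-Cell counter. Mean ± SD, n = 2, Student t-test.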

MIA PaCa-2 [4] = test: Induction of apoptosis in human MIA PaCa-2 cells assessed as increase in early apoptotic cells at 25 nM in presence of Cu2+ incubated for 72 hrs by annexin V and propidium iodide staining based flow cytometry analysis relative to control; type: functional
Outline: (§3)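 Cells given 25 nM compound with or without 20 μM Cu(II) and/or the ATR inhibitor VE-822 at 250 nM for 72 h. Stained with annexin V-FITC and propidium iodide, then analysed on a five-laser flow cytometer to score viable, early apoptotic, late apoptotic and necrotic fractions against vehicle.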

MIA PaCa-2 [5] = test: Induction of apoptosis in human MIA PaCa-2 cells assessed as decrease in viable cells at 25 nM incubated for 72 hrs by annexin V and propidium iodide staining based flow cytometry analysis relative to control; type: functional; outline: as §3
MIA PaCa-2 [6] = test: Induction of apoptosis in human MIA PaCa-2 cells assessed as increase in necrotic cells at 25 nM in presence of Cu2+ and ATRi incubated for 72 hrs by annexin V and propidium iodide staining based flow cytometry analysis relative to control; type: functional; outline: as §3
MIA PaCa-2 [7] = test: Induction of apoptosis in human MIA PaCa-2 cells assessed as decrease in viable cells at 25 nM in presence of ATRi incubated for 72 hrs by annexin V and propidium iodide staining based flow cytometry analysis relative to control; type: functional; outline: as §3
MIA PaCa-2 [8] = test: Induction of apoptosis in human MIA PaCa-2 cells assessed as increase in early apoptotic cells at 25 nM in presence of ATRi incubated for 72 hrs by annexin V and propidium iodide staining based flow cytometry analysis relative to control; type: functional; outline: as §3
MIA PaCa-2 [9] = test: Cytotoxicity against human MIA PaCa2 cells assessed as reduction in cell viability at 25 nM in presence of Zn2+ incubated for 72 hrs by cell titer-glo luminescent cell viability assay; type: functional, cell-based; outline: as §2
SW1990 = test: Cytotoxicity against human SW1990 cells assessed as reduction in cell viability in presence of Cu2+ incubated for 72 hrs by cell titer-glo luminescent cell viability assay; type: functional, cell-based; conditions: SW1990, 72 h; outline: as §1
MIA PaCa-2 [10] = test: Induction of apoptosis in human MIA PaCa-2 cells assessed as reduction in viable cells at 25 nM in presence of Cu2+ and ATRi incubated for 72 hrs by annexin V and propidium iodide staining based flow cytometry analysis relative to control; type: functional; outline: as §3
BXPC-3 = test: Cytotoxicity against human BXPC-3 cells assessed as reduction in cell viability in presence of Cu2+ incubated for 72 hrs by cell titer-glo luminescent cell viability assay; type: functional, cell-based; conditions: BXPC-3, 72 h; outline: as §1
MIA PaCa-2 [11] = test: Induction of ROS generation in human MIA PaCa-2 cells at 25 nM in presence of Cu2+ incubated for 24 hrs by CM-H2DCFDA staining based flow cytometry analysis; type: functional, cell-based
Outline: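 Treated with 25 nM compound ± 20 μM Cu(II) for 24 h. Cells loaded with 5 μM CM-H2DCFDA for 30 min, spun at 450g for 4 min, and returned to medium containing compound and/or Cu(II) for 30 min. Then spun, resuspended in PBS and read by flow cytometry as mean fluorescence intensity. Mean ± SD, n = 2, Student t-test.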

MIA PaCa-2 [12] = test: Induction of apoptosis in human MIA PaCa-2 cells assessed as increase in late apoptotic cells at 25 nM in presence of Cu2+ and ATRi incubated for 72 hrs by annexin V and propidium iodide staining based flow cytometry analysis relative to control; type: functional; outline: as §3
PANC-1 = test: Cytotoxicity against human PANC-1 cells assessed as reduction in cell viability in presence of Cu2+ incubated for 72 hrs by cell titer-glo luminescent cell viability assay; type: functional, cell-based; conditions: PANC-1, 72 h; outline: as §1
PANC-03-27 = test: Cytotoxicity against human PANC-03-27 cells assessed as reduction in cell viability in presence of Cu2+ incubated for 72 hrs by cell titer-glo luminescent cell viability assay; type: functional, cell-based; conditions: PANC-03-27, 72 h; outline: as §1
Panc203 = test: Cytotoxicity against human Panc203 cells assessed as reduction in cell viability in presence of Cu2+ incubated for 72 hrs by cell titer-glo luminescent cell viability assay; type: functional, cell-based; conditions: Panc203, 72 h; outline: as §1
HPAF-II = test: Cytotoxicity against human HPAF-II cells assessed as reduction in cell viability in presence of Cu2+ incubated for 72 hrs by cell titer-glo luminescent cell viability assay; type: functional, cell-based; outline: as §1
[13] = Cytotoxicity against human SUIT-2 cells assessed as reduction in cell viability in presence of Cu2+ incubated for 72 hrs by cell titer-glo luminescent cell viability assay; type: functional, cell-based; conditions: SUIT-2, 72 h; outline: as §1
MIA PaCa-2 [14] = test: Cytotoxicity against human MIA PaCa2 cells assessed as reduction in cell viability at 25 nM in presence of Cu2+ and BCPS incubated for 24 hrs by trypan blue assay; type: functional, cell-based
Outline: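 MIAPACA2 cells were given 25 nM compound plus 20 μM Cu(II) for 24 h, with or without the membrane-impermeable copper chelator bathocuproine disulfonate (300 μM). Viable cells were measured by trypan blue exclusion on a Vi-Cell counter.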

Question: For `CN(C)C(=S)NN=Cc1nccc2cc(F)ccc12`, which IC50 (L3.6pl) is on record?
Answer: The IC50 was 1 nM.

Question: And the Activity (MIA PaCa-2 [1])?
Answer: Its Activity is “inactive”.

Question: And the Activity (MIA PaCa-2 [2])?
Answer: Its Activity is “Active”.

Question: What about the Activity (MIA PaCa-2 [3]) of the same molecule?
Answer: Its Activity is “Active”.

Question: What about the Activity (143B) of the same molecule?
Answer: The Activity was “inactive”.

Question: What about the Activity (MIA PaCa-2 [4]) of the same molecule?
Answer: Its Activity is 13.9%.

Question: What about the Activity (MIA PaCa-2 [5]) of the same molecule?
Answer: Its Activity is 94.9%.

Question: And the Activity (MIA PaCa-2 [6])?
Answer: The Activity was 4.72%.

Question: And the Activity (MIA PaCa-2 [7])?
Answer: Its Activity is 64.7%.

Question: And the Activity (MIA PaCa-2 [8])?
Answer: Its Activity is 9.11%.

Question: What about the Activity (MIA PaCa-2 [9]) of the same molecule?
Answer: Its Activity is “inactive”.

Question: And the IC50 (SW1990)?
Answer: Its IC50 is 1 nM.

Question: What about the Activity (MIA PaCa-2 [10]) of the same molecule?
Answer: The Activity was 27.8%.

Question: What about the IC50 (BXPC-3) of the same molecule?
Answer: The IC50 was 1 nM.

Question: What about the Activity (MIA PaCa-2 [11]) of the same molecule?
Answer: Its Activity is “Active”.

Question: What about the Activity (MIA PaCa-2 [12]) of the same molecule?
Answer: The Activity was 42.7%.

Question: And the IC50 (PANC-1)?
Answer: Its IC50 is 1 nM.

Question: And the IC50 (PANC-03-27)?
Answer: Its IC50 is 1 nM.

Question: What about the IC50 (Panc203) of the same molecule?
Answer: The IC50 was 1 nM.

Question: And the IC50 (HPAF-II)?
Answer: The IC50 was 1 nM.

Question: What about the IC50 [13] of the same molecule?
Answer: The IC50 was 1 nM.

Question: What about the Activity (MIA PaCa-2 [14]) of the same molecule?
Answer: The Activity was “inactive”.
